Converted amounts (≈) assume the structure as drawn.
Columns and labels:
[1] = system: Mycobacterium tuberculosis; experiment: Antimycobacterial activity against Mycobacterium tuberculosis H37Rv incubated for 12 to 28 days by agar dilution method; type: functional
In short: (§1)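 Conventional Lowenstein-Jensen agar dilution. Compound stock dilutions in DMSO (200 to 1.56 µg/mL) were added to liquid L.J. medium, which was then sterilized by inspissation. Culture was harvested in 0.85% saline. Tubes were kept 24 h at 37 °C, streaked with 5 x 10⁴ bacilli per tube, and incubated at 37 °C. Growth was read at days 12, 22 and 28 against drug-free controls. MIC was the lowest concentration giving no colonies or fewer than 20 (≥99% inhibition), converted from µg/mL to µM.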

[2] = system: Mycobacterium tuberculosis; experiment: Antimycobacterial activity against Mycobacterium tuberculosis MDR-TB incubated for 12 to 28 days by agar dilution method; type: functional; in short: as §1
Vero = experiment: Cytotoxicity against African green monkey Vero cells assessed as reduction in cell viability incubated for 72 hrs by MTT assay; type: cell-based; settings: Chlorocebus sabaeus
In short: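 Vero cells were grown in DMEM with 2 mM Na₂CO₃ and 10% FBS at 37 °C under 5% CO₂ until confluent, then diluted in PBS. Compounds came from DMSO stocks diluted in medium, with 1% DMSO final. Exposure was 72 h at 37 °C. Monolayers were washed with warm HBSS, then MTS-PMS was added for 3 h and absorbance read at 490 nm.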

[3] = system: Mycobacterium tuberculosis; experiment: Antimycobacterial activity against Mycobacterium tuberculosis H37Rv ATCC 27294 by microplate alamar blue assay; type: functional

Structure (SMILES)	MIC90 [1] [µM]	MIC90 [2] [µM]	IC50 (Vero) [µM]	MIC90 [3] [µg/mL]
CCC(=O)Nc1nnc(-c2ccc([N+](=O)[O-])cc2)s1	89 (≈ 24.8 µg/mL)	> 200		
O=C(CCl)Nc1nnc(-c2ccc([N+](=O)[O-])cc2)s1	168 (≈ 50.2 µg/mL)	> 200		
O=C(Nc1nnc(-c2cccc([N+](=O)[O-])c2)s1)c1ccc([N+](=O)[O-])cc1	33 (≈ 12.3 µg/mL)	134 (≈ 49.8 µg/mL)	268	
CCCC(=O)Nc1nnc(-c2ccncc2)s1	201 (≈ 49.9 µg/mL)	> 200		
O=C(Nc1nnc(-c2ccc([N+](=O)[O-])cc2)s1)c1ccccc1	38 (≈ 12.4 µg/mL)	306 (≈ 99.9 µg/mL)		
O=C(Nc1nnc(-c2ccc([N+](=O)[O-])cc2)s1)c1ccco1	9.87 (≈ 3.12 µg/mL)	9.87 (≈ 3.12 µg/mL)	306	
CC(C)(C)C(=O)Nc1nnc(-c2ccc([N+](=O)[O-])cc2)s1	204 (≈ 62.5 µg/mL)	> 200		
CCCCC(=O)Nc1nnc(-c2ccc([N+](=O)[O-])cc2)s1	40 (≈ 12.3 µg/mL)	163 (≈ 49.9 µg/mL)	278	
CCCC(=O)Nc1nnc(-c2cccc([N+](=O)[O-])c2)s1	42 (≈ 12.3 µg/mL)	> 200		
O=C(Nc1nnc(-c2ccncc2)s1)C(Cl)(Cl)Cl	> 200	> 200		
O=C(CCl)Nc1nnc(-c2cccc([N+](=O)[O-])c2)s1	21 (≈ 6.27 µg/mL)	> 200		
O=C(Nc1nnc(-c2ccncc2)s1)c1cccs1	21 (≈ 6.06 µg/mL)	> 200		
O=C(Cl)CCCCC(=O)Nc1nnc(-c2ccncc2)s1	192 (≈ 62.4 µg/mL)	> 200		
CC(Cl)CC(=O)Nc1nnc(-c2ccncc2)s1 (stereo not drawn)	> 200	> 200		
O=C(CCCCl)Nc1nnc(-c2ccc([N+](=O)[O-])cc2)s1	153 (≈ 50 µg/mL)	> 200		
O=C(Nc1nnc(-c2ccc([N+](=O)[O-])cc2)s1)c1ccc([N+](=O)[O-])cc1	16.8 (≈ 6.25 µg/mL)	67 (≈ 24.9 µg/mL)	290	
CCCCC(=O)Nc1nnc(-c2cccc([N+](=O)[O-])c2)s1	40 (≈ 12.3 µg/mL)	163 (≈ 49.9 µg/mL)	289	
O=C(CCl)Nc1nnc(-c2ccncc2)s1	196 (≈ 49.9 µg/mL)	> 200		
O=C(CSc1nnc(-c2ccc([N+](=O)[O-])o2)s1)Oc1ccccc1				0.78 (≈ 2.15 µM)
O=C(CCCCl)Nc1nnc(-c2cccc([N+](=O)[O-])c2)s1	153 (≈ 50 µg/mL)	> 200		
CC(Cl)CC(=O)Nc1nnc(-c2cccc([N+](=O)[O-])c2)s1 (stereo not drawn)	> 200	> 200		
O=C(Nc1nnc(-c2ccc([N+](=O)[O-])cc2)s1)c1cccs1	> 200	> 200		

Structure (SMILES)	MIC90 [1] [µM]	MIC90 [2] [µM]	IC50 (Vero) [µM]	MIC90 [3] [µg/mL]
Cc1ccc(C(=O)Nc2nnc(-c3ccc([N+](=O)[O-])cc3)s2)cc1	18.4 (≈ 6.26 µg/mL)	147 (≈ 50 µg/mL)	310	
O=[N+]([O-])c1ccc(CSc2nnc(-c3ccc([N+](=O)[O-])o3)s2)cc1				3.13 (≈ 8.59 µM)
O=C(Nc1nnc(-c2cccc([N+](=O)[O-])c2)s1)c1cccs1	301 (≈ 100 µg/mL)	> 200		
O=C(Cl)CCCCC(=O)Nc1nnc(-c2ccc([N+](=O)[O-])cc2)s1	135 (≈ 49.8 µg/mL)	271 (≈ 99.9 µg/mL)		
CCCC(=O)Nc1nnc(-c2ccc([N+](=O)[O-])cc2)s1	42 (≈ 12.3 µg/mL)	171 (≈ 50 µg/mL)	301	
COc1ccc(C(=O)Nc2nnc(-c3ccc([N+](=O)[O-])cc3)s2)cc1	35 (≈ 12.5 µg/mL)	140 (≈ 49.9 µg/mL)	278	
COc1ccc(C(=O)Nc2nnc(-c3cccc([N+](=O)[O-])c3)s2)cc1	35 (≈ 12.5 µg/mL)	280 (≈ 99.8 µg/mL)		
CC(C)(C)C(=O)Nc1nnc(-c2cccc([N+](=O)[O-])c2)s1	204 (≈ 62.5 µg/mL)	> 200		
CCC(=O)Nc1nnc(-c2cccc([N+](=O)[O-])c2)s1	89 (≈ 24.8 µg/mL)	> 200		
O=C(Nc1nnc(-c2ccc([N+](=O)[O-])cc2)s1)C(Cl)(Cl)Cl	273 (≈ 100 µg/mL)	> 200		
O=C(Cl)CCCCC(=O)Nc1nnc(-c2cccc([N+](=O)[O-])c2)s1	135 (≈ 49.8 µg/mL)	> 200		
C/C=C/C(CCC)N(C(=O)c1ccccc1)c1nnc(-c2ccc([N+](=O)[O-])cc2)s1 (stereo not drawn)	117 (≈ 49.4 µg/mL)	> 200		
O=C(Nc1nnc(-c2cccc([N+](=O)[O-])c2)s1)c1ccccc1	38 (≈ 12.4 µg/mL)	> 200		
O=C(Nc1nnc(-c2cccc([N+](=O)[O-])c2)s1)c1ccco1	19 (≈ 6.01 µg/mL)	39 (≈ 12.3 µg/mL)	312	
CC(C)(C)C(=O)Nc1nnc(-c2ccncc2)s1	238 (≈ 62.4 µg/mL)	> 200		
O=C(CCCCl)Nc1nnc(-c2ccncc2)s1	221 (≈ 62.5 µg/mL)	> 200		
O=C(Nc1nnc(-c2ccncc2)s1)c1ccc([N+](=O)[O-])cc1	9.93 (≈ 3.25 µg/mL)	76 (≈ 24.9 µg/mL)	369	
CCCCC(=O)Nc1nnc(-c2ccncc2)s1	95 (≈ 24.9 µg/mL)	381 (≈ 100 µg/mL)		
NNC(=O)c1ccncc1 [ISONIAZID]	3.64 (≈ 0.499 µg/mL)	> 200		
CO[C@H]1/C=C/O[C@@]2(C)Oc3c(C)c(O)c4c(O)c(c(/C=N/N5CCN(C)CC5)c(O)c4c3C2=O)NC(=O)/C(C)=C\C=C\[C@H](C)[C@H](O)[C@@H](C)[C@@H](O)[C@@H](C)[C@H](OC(C)=O)[C@@H]1C [RIFAMPIN]	0.152 (≈ 0.125 µg/mL)	128 (≈ 105 µg/mL)		
CN[C@@H]1C[C@H]2O[C@@](C)([C@@H]1OC)n1c3ccccc3c3c4c(c5c6ccccc6n2c5c31)C(=O)NC4 [STAUROSPORINE]			0.028	

Reference: ChEMBL document CHEMBL4339182, “Pyridine and nitro-phenyl linked 1,3,4-thiadiazoles as MDR-TB inhibitors” (Eur J Med Chem, 2019)
